Source: ChEMBL document CHEMBL4602658, “Stilbenes with Potent Protein Tyrosine Phosphatase-1B Inhibitory Activity from the Roots of Polygonum multiflorum” (J Nat Prod, 2020)
Calls of active or inactive are those of the source. The rule behind the calls is not given here.

Key:
[1] = target: T1, Tyrosine-protein phosphatase non-receptor type 1 (Homo sapiens, UniProt P18031); assay: Inhibition of PTP1B (unknown origin) assessed as decrease in p-nitrophenolate formation using pNPP as substrate incubated for 15 mins by spectrophotometric method
T1 sequence (P18031 whole entry): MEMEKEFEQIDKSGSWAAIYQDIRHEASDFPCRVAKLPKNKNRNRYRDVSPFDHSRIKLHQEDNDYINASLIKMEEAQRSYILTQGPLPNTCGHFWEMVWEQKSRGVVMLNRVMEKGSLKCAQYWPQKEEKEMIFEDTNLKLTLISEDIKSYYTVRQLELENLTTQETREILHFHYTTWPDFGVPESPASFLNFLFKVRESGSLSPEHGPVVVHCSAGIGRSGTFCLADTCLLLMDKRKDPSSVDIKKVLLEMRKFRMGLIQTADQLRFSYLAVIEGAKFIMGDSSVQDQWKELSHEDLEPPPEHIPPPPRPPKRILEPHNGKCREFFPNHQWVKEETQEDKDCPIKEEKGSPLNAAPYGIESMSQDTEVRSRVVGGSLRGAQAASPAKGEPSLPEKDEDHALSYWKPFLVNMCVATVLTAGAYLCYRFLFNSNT

[2] = target: T1, Tyrosine-protein phosphatase non-receptor type 1; assay: Inhibition of PTP1B (unknown origin) assessed as decrease in p-nitrophenolate formation using pNPP as substrate by Dixon plot analysis
Outline: (§1)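 Kinetic analysis of human recombinant PTP1B with p-NPP substrate, run at several inhibitor levels. Ki was obtained from Dixon plots, and the inhibition mode from Lineweaver–Burk plots.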

[3] = target: T2, Tyrosine-protein phosphatase non-receptor type 1 (Homo sapiens) (UniProt P18031); assay: Noncompetitive inhibition of PTP1B (unknown origin) assessed as decrease in p-nitrophenolate formation using pNPP as substrate by Lineweaver-Burk plot analysis; outline: as §1
T2 sequence (whole entry): T1 sequence (P18031 whole entry)

[4] = Antioxidant activity assessed as DPPH radical scavenging activity; format: functional

SMILES | IC50 [1] [µM] | further results
CC(=O)O[C@@H]1[C@@H](O)[C@H](Oc2c(O)cc(O)cc2/C=C/c2ccc(O)cc2)O[C@H](CO)[C@H]1O | 37.6 | –
COc1cc(/C=C/C(=O)O[C@@H]2[C@@H](O)[C@H](Oc3c(O)cc(O)cc3/C=C/c3ccc(O)cc3)O[C@H](CO)[C@H]2O)ccc1O | 27.4 | –
OC[C@H]1O[C@@H](OC[C@H]2O[C@@H](Oc3c(O)cc(O)cc3/C=C/c3ccc(O)cc3)[C@H](O)[C@@H](O)[C@@H]2O)[C@H](O)[C@@H](O)[C@@H]1O | > 50 | –
O=C(O)c1cc(O)cc(O)c1C(=O)Cc1ccc(O)cc1 | > 50 | –
Oc1ccc([C@H]2Oc3ccc(/C=C/c4cc(O)cc(O)c4O)cc3[C@@H]2c2cc(O)cc(O)c2O)cc1 | 2.1 | Ki [2]: 1.02 µM; inhibition [3]: Active
O=C(O[C@H]1[C@H](Oc2c(O)cc(O)cc2/C=C/c2ccc(O)cc2)O[C@H](CO)[C@@H](O)[C@@H]1O)c1cc(O)c(O)c(O)c1 | > 50 | –
OC[C@H]1O[C@@H](Oc2c(O)cc(O)cc2/C=C/c2ccc(O)cc2)[C@H](O)[C@@H](O)[C@@H]1O | > 50 | IC50 [4]: 40000 µM
COc1cc(/C=C/C(=O)O[C@H]2[C@H](Oc3c(O)cc(O)cc3/C=C/c3ccc(O)cc3)O[C@H](CO)[C@@H](O)[C@@H]2O)ccc1O | > 50 | –
Oc1ccc([C@@H]2Oc3ccc(/C=C/c4cc(O)cc(O)c4O)cc3[C@H]2c2cc(O)cc(O)c2O)cc1 | 1.9 | Ki [2]: 0.92 µM; inhibition [3]: Active
OC[C@H]1O[C@@H](Oc2c(O)cc(O)cc2[C@H]2c3c(cc(O)c(O[C@@H]4O[C@H](CO)[C@@H](O)[C@H](O)[C@H]4O)c3/C=C/c3ccc(O)cc3)O[C@@H]2c2ccc(O)cc2)[C@H](O)[C@@H](O)[C@@H]1O | > 50 | –
O=COC[C@H]1O[C@@H](Oc2c(O)cc(O)cc2/C=C/c2ccc(O)cc2)[C@H](O)[C@@H](O)[C@@H]1O | > 50 | –
COc1cc([C@@H]2CC(=O)Oc3cc(O)c(O[C@@H]4O[C@H](CO)[C@@H](O)[C@H](O)[C@H]4O)c(/C=C/c4ccc(O)cc4)c32)ccc1O | > 50 | –
C[C@@H]1O[C@@H](Oc2c(O)cc(O)cc2/C=C/c2ccc(O)cc2)[C@H](O)[C@H](O)[C@H]1O | > 50 | –
Oc1ccc(/C=C/c2cc(O)cc(O)c2O[C@@H]2OC[C@@H](O)[C@H](O)[C@H]2O)cc1 | > 50 | –
Oc1ccc(/C=C/c2cc(O)cc(O)c2)cc1 [RESVERATROL] | > 50 | –
OC[C@H]1O[C@@H](Oc2c(O)cc(O)cc2/C=C/c2ccc3c(c2)[C@@H](c2cc(O)cc(O)c2O[C@@H]2O[C@H](CO)[C@@H](O)[C@H](O)[C@H]2O)[C@H](c2ccc(O)cc2)O3)[C@H](O)[C@@H](O)[C@@H]1O | 34.9 | –
OC[C@H]1O[C@@H](Oc2c(O)cc(O)cc2/C=C/c2ccc3c(c2)[C@H](c2cc(O)cc(O)c2O[C@@H]2O[C@H](CO)[C@@H](O)[C@H](O)[C@H]2O)[C@@H](c2ccc(O)cc2)O3)[C@H](O)[C@@H](O)[C@@H]1O | 32.2 | –
CC(=O)OC[C@H]1O[C@@H](Oc2c(O)cc(O)cc2/C=C/c2ccc(O)cc2)[C@H](O)[C@@H](O)[C@@H]1O | > 50 | –
Oc1ccc(/C=C/c2cc(O)cc(O)c2O)cc1 | 12.1 | IC50 [4]: 400 µM
